Measured values published in ChEMBL document CHEMBL3259519, “Targeting triple-negative breast cancer cells with 6,7-bis(hydroxymethyl)-1H,3H-pyrrolo[1,2-c]thiazoles” (Eur J Med Chem, 2014).
Calls of active or inactive are those of the source. No cut-off for these calls is given here.

Tests used:
MCF7 [1] = assay: Induction of DNA strand break in human MCF7 cells expressing ER and BRCA2 at IC50 after 48 hrs by alkaline comet assay; type: functional, cell-based
Method in brief: (§1)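 5x10^5 cells got IC50 or 3x IC50 for 48 h (DMSO 0.1%); H2O2-treated cells served as positive control. Cells in 1% low-melt agarose went onto slides precoated with normal-melt agarose. Slides were lysed overnight in alkaline buffer (2.5 M NaCl, EDTA, Tris, DMSO, Triton X-100). Electrophoresis ran in 300 mM NaOH/1 mM EDTA (pH>13) at 25 V for 15 min. Slides were neutralized in Tris pH 7.4 and stained with 25 µg/mL ethidium bromide for fluorescence microscopy.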

MCF7 [2] = assay: Induction of DNA strand break in human MCF7 cells expressing ER and BRCA2 at 3 x IC50 after 48 hrs by alkaline comet assay; type: functional, cell-based; method in brief: as §1
HCC1806 [3] = assay: Induction of DNA strand break in ER, PR, HER2-deficient human HCC1806 cells at IC50 after 48 hrs by alkaline comet assay; type: functional, cell-based; method in brief: as §1
HCC1806 [4] = assay: Induction of DNA strand break in ER, PR, HER2-deficient human HCC1806 cells at 3 x IC50 after 48 hrs by alkaline comet assay; type: functional, cell-based; method in brief: as §1
HCC1806 [5] = assay: Antiproliferative activity against ER, PR, HER2-deficient human HCC1806 cells as growth inhibition after 24 hrs by MTT assay; type: functional, cell-based; conditions: HCC1806, 24 h
Method in brief: (§2)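 Cells were seeded at 2x10^4/well and left to attach overnight. Compounds in DMSO were diluted in medium and applied for 24, 48, 72 or 96 h. Cells were then PBS-washed and given 0.5 mg/mL MTT (pH 7.4) at 37 °C for 4 h. Formazan was dissolved in acid isopropanol. IC50 came from dose-response curves by exponential decay fitting (r2>0.9), with 95% CI.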

HCC1806 [6] = assay: Antiproliferative activity against ER, PR, HER2-deficient human HCC1806 cells as growth inhibition after 48 hrs by MTT assay; type: functional, cell-based; conditions: HCC1806, 48 h; method in brief: as §2
HCC1806 [7] = assay: Antiproliferative activity against ER, PR, HER2-deficient human HCC1806 cells as growth inhibition after 72 hrs by MTT assay; type: functional, cell-based; conditions: HCC1806, 72 h; method in brief: as §2
HCC1806 [8] = assay: Antiproliferative activity against ER, PR, HER2-deficient human HCC1806 cells as growth inhibition after 96 hrs by MTT assay; type: functional, cell-based; conditions: HCC1806, 96 h; method in brief: as §2
HCC1954 [9] = assay: Antiproliferative activity against human HCC1954 cells expressing HER2 assessed as growth inhibition after 24 hrs by MTT assay; type: functional, cell-based; conditions: HCC1954, 24 h; method in brief: as §2
HCC1954 [10] = assay: Antiproliferative activity against human HCC1954 cells expressing HER2 assessed as growth inhibition after 48 hrs by MTT assay; type: functional, cell-based; conditions: HCC1954, 48 h; method in brief: as §2
HCC1954 [11] = assay: Antiproliferative activity against human HCC1954 cells expressing HER2 assessed as growth inhibition after 72 hrs by MTT assay; type: functional, cell-based; conditions: HCC1954, 72 h; method in brief: as §2
HCC1954 [12] = assay: Antiproliferative activity against human HCC1954 cells expressing HER2 assessed as growth inhibition after 96 hrs by MTT assay; type: functional, cell-based; conditions: HCC1954, 96 h; method in brief: as §2
MCF7 [13] = assay: Cytotoxicity against human MCF7 cells expressing ER and BRCA2 assessed as reduction of survival factor at IC50 incubated for 48 hrs measured after 12 days by crystal violet staining-based clonogenic assay; type: functional, cell-based
HCC1806 [14] = assay: Cytotoxicity against ER, PR, HER2-deficient human HCC1806 cells as reduction of survival factor at IC50 incubated for 48 hrs measured after 12 days by crystal violet staining-based clonogenic assay; type: functional
MCF7 [15] = assay: Cytotoxicity against human MCF7 cells expressing ER and BRCA2 assessed as reduction of total protein content at IC50 after 48 hrs by SRB assay relative to control; type: functional; parameters: scale not given: the % may be the effect or the level left
HCC1806 [16] = assay: Cytotoxicity against ER, PR, HER2-deficient human HCC1806 cells as reduction of total protein content at IC50 incubated for 48 hrs by SRB assay relative to control; type: functional; parameters: scale not given: the % may be the effect or the level left
MCF7 [17] = assay: Induction of apoptosis in human MCF7 cells expressing ER and BRCA2 assessed as decrease in viable cells at IC50 after 48 hrs by Annexin V/propidium iodide staining-based flow cytometry relative to control; type: functional
Method in brief: (§3)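 2x10^6 cells were attached overnight, then given IC50 for 48 h (DMSO 0.1%). PBS-washed cells were stained with Annexin V-FITC and PI in binding buffer for 15 min at 4 °C in the dark. Flow cytometry used 488 nm excitation. Cells were gated as viable, apoptotic, late apoptotic/necrotic or necrotic, reported as mean ± SD (n≥5).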

HCC1806 [18] = assay: Induction of apoptosis in triple negative ER, PR, HER2-deficient human HCC1806 cells assessed as increase of late apoptotic/nectrotic cells at IC50 after 48 hrs by Annexin V/propidium iodide staining-based flow cytometry relative to control; type: functional, cell-based; method in brief: as §3
HCC1806 [19] = assay: Induction of apoptosis in triple negative ER, PR, HER2-deficient human HCC1806 cells assessed as decrease of viable cells at IC50 after 48 hrs by Annexin V/propidium iodide staining-based flow cytometry relative to control; type: functional; method in brief: as §3
MCF7 [20] = assay: Induction of apoptosis in human MCF7 cells expressing ER and BRCA2 assessed as increase of late apoptotic/nectrotic cells at IC50 after 48 hrs by Annexin V/propidium iodide staining-based flow cytometry relative to control; type: functional, cell-based; method in brief: as §3
MCF7 [21] = assay: Induction of apoptosis in human MCF7 cells expressing ER and BRCA2 assessed as increase of necrotic cells at IC50 after 48 hrs by Annexin V/propidium iodide staining-based flow cytometry relative to control; type: functional, cell-based; method in brief: as §3
HCC1806 [22] = assay: Induction of apoptosis in triple negative ER, PR, HER2-deficient human HCC1806 cells assessed as increase of necrotic cells at IC50 after 48 hrs by Annexin V/propidium iodide staining-based flow cytometry relative to control; type: functional, cell-based; method in brief: as §3
MCF7 [23] = assay: Cell cycle arrest in human MCF7 cells expressing ER and BRCA2 assessed as decrease in accumulation at G0/G1 phase at IC50 after 48 hrs by propidium staining-based FACS analysis; type: functional
Method in brief: (§4)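 2x10^6 cells were attached overnight, then exposed to IC50 for 48 h (DMSO 0.1%). They were fixed in ice-cold 70% ethanol for 30 min in the dark, PBS-washed and stained with PI/RNase for 15 min at RT. Flow cytometry used 488 nm excitation and a 585/42 filter. Sub-G0, G0/G1, S and G2/M fractions were reported as mean ± SD (n≥5).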

MCF7 [24] = assay: Cell cycle arrest in human MCF7 cells expressing ER and BRCA2 assessed as increase in accumulation at S phase at IC50 after 48 hrs by propidium staining-based FACS analysis; type: functional; method in brief: as §4
MCF7 [25] = assay: Cell cycle arrest in human MCF7 cells expressing ER and BRCA2 assessed as blockade at G2/M phase at IC50 after 48 hrs by propidium staining-based FACS analysis; type: functional; method in brief: as §4
HCC1806 [26] = assay: Cell cycle arrest in ER, PR, HER2-deficient human HCC1806 cells as blockade at G0/G1 phase at IC50 after 48 hrs by propidium staining-based FACS analysis; type: functional; method in brief: as §4
HCC1806 [27] = assay: Cell cycle arrest in ER, PR, HER2-deficient human HCC1806 cells as accumulation at S phase at IC50 after 48 hrs by propidium staining-based FACS analysis; type: functional; method in brief: as §4
HCC1806 [28] = assay: Cell cycle arrest in ER, PR, HER2-deficient human HCC1806 cells as accumulation at G2/M phase at IC50 after 48 hrs by propidium staining-based FACS analysis; type: functional; method in brief: as §4
MCF7 [29] = assay: Antiproliferative activity against human MCF7 cells expressing ER and BRCA2 assessed as growth inhibition after 24 hrs by MTT assay; type: functional, cell-based; conditions: MCF7, 24 h; method in brief: as §2
MCF7 [30] = assay: Antiproliferative activity against human MCF7 cells expressing ER and BRCA2 assessed as growth inhibition after 48 hrs by MTT assay; type: functional, cell-based; conditions: MCF7, 48 h; method in brief: as §2
MCF7 [31] = assay: Antiproliferative activity against human MCF7 cells expressing ER and BRCA2 assessed as growth inhibition after 72 hrs by MTT assay; type: functional, cell-based; conditions: MCF7, 72 h; method in brief: as §2
MCF7 [32] = assay: Antiproliferative activity against human MCF7 cells expressing ER and BRCA2 assessed as growth inhibition after 96 hrs by MTT assay; type: functional, cell-based; conditions: MCF7, 96 h; method in brief: as §2

| IC50 (HCC1806 [5]) [µM] | IC50 (HCC1806 [6]) [µM] | IC50 (HCC1806 [7]) [µM] | IC50 (HCC1806 [8]) [µM] | IC50 (HCC1954 [9]) [µM] | IC50 (HCC1954 [10]) [µM] | IC50 (HCC1954 [11]) [µM] | IC50 (HCC1954 [12]) [µM] | SMILES | further results |
| --- | --- | --- | --- | --- | --- | --- | --- | --- | --- |
| > 100 | 81.4 | 51.3 | 13.9 | 98.2 | 27 | 26.2 | 24.9 | Cc1c(CO)c(CO)c2n1[C@@H](c1ccccc1)SC2 | Activity (MCF7 [1]): Active; Activity (MCF7 [2]): Active; Activity (HCC1806 [3]): Active; Activity (HCC1806 [4]): Active; Activity (MCF7 [13]): Active; Activity (HCC1806 [14]): <2%; Activity (MCF7 [15]): 50%; Activity (HCC1806 [16]): 50%; Activity (MCF7 [17]): 55%; Activity (HCC1806 [18]): Active; Activity (HCC1806 [19]): 60%; Activity (MCF7 [20]): Active; Activity (MCF7 [21]): Active; Activity (HCC1806 [22]): Active; Activity (MCF7 [23]): Active; Activity (MCF7 [24]): Active; Activity (MCF7 [25]): Active; Activity (HCC1806 [26]): Active; Activity (HCC1806 [27]): inactive; Activity (HCC1806 [28]): inactive |
| > 100 | 63.1 | 78.5 | 28.7 | > 100 | 56.8 | 14.8 | 11.8 | Cc1c(CO)c(CO)c2n1[C@H](c1ccccc1)SC2 | – |
| 89 | 28 | 19.4 | 12.3 | > 100 | 84.4 | 56.1 | 19.2 | COc1ccc([C@H]2SCc3c(CO)c(CO)c(C)n32)cc1 | IC50 (MCF7 [29]): > 100 µM; IC50 (MCF7 [30]): 46.9 µM; IC50 (MCF7 [31]): 32.7 µM; IC50 (MCF7 [32]): 6.6 µM |
